Results of several laboratories.
Each line is one published result; the experiments were not run side by side.
Cell line: A549
Observed: cell growth or viability

SMILES | method | time | IC50
CCN(CC)CCn1cccc1/C=N/NC(=O)Nc1cc2c(Nc3ccc(F)c(Cl)c3)ncnc2cc1OC | MTT | 72 h | 0.43 µM
O=C(NC(=S)NCc1ccccc1)c1ccc2ccccc2c1 |  | 48 h | 5.53 µM
CCc1c2c(nc3ccc(OC(=O)N4CCC(N5CCCCC5)CC4)cc13)-c1cc3c(c(=O)n1C2)COC(=O)[C@]3(O)CC | SRB | 72 h | 9.5 µM
Cc1ccc(C)n1-c1ccc(-c2nnc(-c3c(Cl)cccc3Cl)[nH]2)cc1 | MTT | 72 h | 231 µM
NNc1nc(Nc2ccccc2)nc(Nc2ccc(Br)cc2)n1 | SRB | 72 h | > 30 µM
CC(=O)O[C@H]1C(=O)[C@@]2(C)[C@H]([C@H](OC(=O)c3ccccc3)[C@]3(O)C[C@H](OC(=O)[C@H](O)[C@@H](NC(=O)c4ccccc4)c4ccccc4)C(C)=C1C3(C)C)[C@]1(OC(C)=O)CO[C@@H]1C[C@@H]2O | SRB |  | 0.0025 µM
Cc1ccc(C)n1-c1ccc(-c2nnco2)cc1 | MTT | 72 h | 226 µM
CC(=O)O[C@H]1C(=O)[C@@]2(C)[C@H]([C@H](OC(=O)c3ccccc3)[C@]3(O)C[C@H](OC(=O)[C@H](O)[C@@H](NC(=O)c4ccccc4)c4ccccc4)C(C)=C1C3(C)C)[C@]1(OC(C)=O)CO[C@@H]1C[C@@H]2O | CCK-8 | 72 h | 0.0206 µM
C=CC(=O)Nc1cc(Nc2nc(N3CCc4sccc4C3)c3cccnc3n2)c(OC)cc1N1CCN(C(C)=O)CC1 | MTT |  | > 50 µM
CCN(CC)C(=S)NC(=O)c1ccc2ccccc2c1 |  | 48 h | 4.76 µM
Cc1c(OCC(F)(F)F)ccnc1COc1ccc(NC(=O)Nc2cc(F)cc(F)c2)cc1 | MTT | 72 h | 7.67 µM
COc1ccc2c(c1)/C(=N/NC(=O)c1cc3ccccc3[nH]1)C(=O)N2C |  |  | 1.93 µM
COc1ccccc1/C=C/CNCC(O)COc1ccc(C2CCCCC2)cc1 (centres unmarked) | CCK-8 | 72 h | 11.2 µM
C#Cc1cccc(Nc2ncnc3cc(OCCOC)c(OCCOC)cc23)c1 | MTT |  | 19.4 µM
COc1cc2ncnc(Nc3ccc(F)c(Cl)c3)c2cc1NC(=O)N/N=C/c1cccn1CCCN1CCCCC1 | MTT | 72 h | 3.08 µM
COc1cc(Nc2nccc(-c3cnn4nc(OC)ccc34)n2)cc(C(F)(F)F)c1 | ATP luminescence |  | 0.47 µM
Cc1cc(C)cc(NC(=O)NNC(=O)c2ccc(Nc3nccc(-c4ccccn4)n3)cc2)c1 | MTT | 24 h | > 40 µM
Cc1ccc(-c2nn(-c3ccc(S(C)(=O)=O)cc3)cc2/C=N\N=c2/[nH]c(-c3ccc([N+](=O)[O-])cc3)cs2)cc1 | MTT | 48 h | 57.6 µM
CCN(CC)CCNC(=O)c1c(C)[nH]c(/C=C2\C(=O)Nc3ccc(F)cc32)c1C |  | 72 h | 4.56 µM
CCN(CC)CCNC(=O)c1c(C)[nH]c(/C=C2\C(=O)Nc3ccc(F)cc32)c1C |  |  | 3.06 µM
O=C(N/N=C/c1cccn1CCCN1CCOCC1)Nc1cc2c(Nc3ccc(F)c(Cl)c3)ncnc2cc1O[C@H]1CCOC1 | MTT | 72 h | 5.62 µM

SMILES | method | time | IC50
COc1ccccc1/C=C/CNCC(O)COc1cccc2ccccc12 (centres unmarked) | CCK-8 | 72 h | 16.9 µM
O=C(Nc1nnc(-c2cc3ccccc3[nH]2)s1)c1cc2c([nH]c3ccccc32)c(-c2ccccc2)n1 | MTT | 72 h | 3 µM
Cc1c(OCC(F)(F)F)ccnc1COc1ccc(NC(=O)Nc2cccc(C(F)(F)F)c2)cc1 | MTT | 72 h | 2.65 µM
COc1ccc(NC(=O)NNC(=O)c2cccc(Nc3nccc(-c4cccnc4)n3)c2)c(OC)c1 | MTT | 24 h | > 40 µM
O=C(CN1C(=O)/C(=C/c2ccco2)SC1=S)Nc1ccccc1 | MTT |  | 14.9 µM
COc1ccccc1OCCNC(=O)COc1cccc2[nH]c3ccccc3c12 | CCK-8 | 72 h | > 100 µM
O=C(N/N=C/c1cccn1CCN1CCCCC1)Nc1cc2c(Nc3ccc(F)c(Cl)c3)ncnc2cc1O[C@H]1CCOC1 | MTT | 72 h | 3.58 µM
O=C(Nc1nnc(-c2cc3ccccc3[nH]2)s1)c1cc2c([nH]c3ccccc32)c(-c2ccc(F)cc2)n1 | MTT | 72 h | 3.64 µM
COc1c(C)cnc(COc2ccc(NC(=O)Nc3ccc(Cl)c(C(F)(F)F)c3)cc2)c1C | MTT | 72 h | 6.63 µM
COc1c2c(cc3c1OCO3)[C@]13C=C[C@H](OC)C[C@H]1N(C2)C[C@H]3OC(=O)c1cccc(C)c1 | WST-1 |  | > 10 µM
CC1=C(O)C(=O)C=C2C1=CC=C1[C@@]2(C)CC[C@@]2(C)[C@@H]3C[C@](C)(C(=O)OCCCOc4ccccc4)CC[C@]3(C)CC[C@]12C | MTT | 48 h | 5.39 µM
O=C(N/N=C/c1cccn1CCN1CCCC1)Nc1cc2c(Nc3ccc(F)c(Cl)c3)ncnc2cc1O[C@H]1CCOC1 | MTT | 72 h | 2.39 µM
CCC(=O)Nc1cc(Nc2nc(N3CCc4sccc4C3)c3cccnc3n2)c(OC)cc1N1CCN(CC)CC1 | MTT |  | 21.9 µM
COc1cccc2c1C(=O)c1c(O)c3c(c(O)c1C2=O)C[C@@](O)(C(=O)CO)C[C@@H]3O[C@H]1C[C@H](N)[C@H](O)[C@H](C)O1 | MTT | 24 h | > 100 µM
CCC(=O)Nc1cc(Nc2nc(N3CCc4sccc4C3)c3cccnc3n2)c(OC)cc1N1CCN(C(C)=O)CC1 | MTT |  | 7.01 µM
CC1=C(O)C(=O)C=C2C1=CC=C1[C@@]2(C)CC[C@@]2(C)[C@@H]3C[C@](C)(C(=O)OCCCCCO)CC[C@]3(C)CC[C@]12C | MTT | 48 h | > 100 µM
C=C(Cl)C(=O)Nc1cc(Nc2nc(N3CCOCC3)c3sccc3n2)c(OC)cc1N(C)CCN(C)C | MTT |  | 0.107 µM
COc1cc2c(Nc3ccc(NC(=O)c4ccccc4)cc3)ncnc2cc1OCCCN1CCOCC1 | MTS | 48 h | 3.2 µM
O=C(N/N=C/CN1CCCC1)Nc1cc2c(Nc3ccc(F)c(Cl)c3)ncnc2cc1O[C@H]1CCOC1 | MTT | 72 h | 6.48 µM
CCCCCCCCCCCC(=O)Oc1c(C)c(O)c(C(=O)/C=C/c2ccccc2)c(OC)c1C | SRB | 72 h | > 50 µM
